Laboratory results published in article PMC3076219 (European journal of immunology, 2009).
Values joined by “and” are separate entries in the source; they are usually repeats but may differ in a detail not shown here. Equal values may be shown once.

How the values were obtained:
FPR2 = FPR2 surface expression on neutrophils; format: cell-based, human; conditions: LL-37; data not shown
neutrophils [1] = assay: Calcium mobilization of neutrophils; format: cell-based, human
neutrophils [2] = assay: Cross-desensitization of calcium mobilization of neutrophils; format: cell-based, human
neutrophils [3] = assay: Neutrophil migration, 24-well Transwell; format: cell-based, human; conditions: 1 h, 37°C, Fig. 6H
Method in brief: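 CFSE-labelled human neutrophils (5 µM, 5 min RT) at 5×10^6/mL in phenol-red-free RPMI 1640 with 1% FBS went in the Transwell upper chamber (3-µm pores). The lower chamber held test peptide (1 or 5 µM) or medium. Some cells were first preincubated 20 min with 10 µM CXCR2 antagonist. After 1 h at 37 °C, migrated cells were read at 495 nm against a standard curve. Quadruplicate; unpaired t-test.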

CXCR2 [4] = assay: Calcium mobilization in HEK293/CXCR2 cells; format: cell-based, human; conditions: Indo-1; Fig. 7A-B
Method in brief: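 They were washed in cold PBS, pelleted at 200 × g for 10 min at 4 °C, and resuspended in PBS with Ca/Mg. […] [Ca2+]i was read as the 405:485 nm ratio by flow cytometry, gating on living cells.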

CXCR1 = assay: Calcium mobilization in HEK293/CXCR1 cells; format: cell-based, human; conditions: Indo-1; Fig. 7A-B
Method in brief: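 CXCR1-transfected HEK293 cells were loaded with 5 µM Indo-1-AM in 5 µM pluronic F-127/PBS for 30 min at RT. They were washed in cold PBS, spun at 200 × g for 10 min at 4 °C and suspended in PBS with calcium and magnesium. Stimulation followed baseline recording. Flow cytometric [Ca2+]i was read as the 405:485 nm emission ratio with 351 nm excitation. Three independent experiments.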

THP-1 cells [5] = assay: Calcium mobilization in THP-1 cells; format: cell-based; conditions: Fig. 7C
Method in brief: (§1)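 Peripheral blood monocytes (kit-isolated from PBMC, CD14-checked) or THP-1 cells at 10^7/mL were loaded with 5 µM Indo-1-AM for 7 min at 37 °C, then held 10 min at RT and washed in cold PBS. Cells were run at 2×10^6/mL in KRP (PBS, 1.5 mM CaCl2, 1.5 mM MgSO4). After baseline they got a first stimulus, then a second. Flow cytometry used 351 nm excitation and the 405:485 nm ratio, gating live cells. Three independent experiments.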

monocytes [6] = assay: Calcium mobilization in monocytes; format: cell-based, human
Method in brief: as §1

THP-1 cells [7] = assay: Migration of THP-1 cells, 24-well Transwell; format: cell-based; conditions: LL-37 5 µM, CXCL1 50 nM, WKYMVm 5 µM, ATP 50 µM, BzATP 50 µM; 2 h, 37°C; Fig. 7E
Method in brief: (§2)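 CFSE-labelled monocytes or THP-1 cells (5 µM, 5 min RT) at 2×10^6/mL in phenol-red-free RPMI 1640 with 1% FBS went in the Transwell upper chamber (3-µm pores). Stimuli in the lower chamber included CXCL1 50 nM, WKYMVm 5 µM and ATP/BzATP 50 µM. Cells were used with or without 20 min preincubation with 10 µM CXCR2 antagonist. Incubation at 37 °C lasted 90 min for monocytes and 2 h for THP-1. Lower-well cells were read at 495 nm against a standard curve, in quadruplicate.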

monocytes [8] = assay: Migration of monocytes, 24-well Transwell; format: cell-based, human; conditions: LL-37 5 µM, CXCL1 50 nM, WKYMVm 5 µM, ATP 50 µM, BzATP 50 µM; 90 min, 37°C; Fig. 7F
Method in brief: as §2

[9] = test system: CXCR2 transfected HEK293 cells; assay: Secondary necrosis of CXCR2 transfected HEK293 cells; format: cell-based; conditions: Supporting information Fig. 4
neutrophils [10] = assay: Toxicity to neutrophils; format: cell-based, human
CXCR2 [11] = assay: Block of anti-CXCR2 antibody binding to neutrophils; format: cell-based, human; conditions: LL-37 treated neutrophils; Supporting Information Fig. 6A
CXCR2 [12] = assay: Total CXCR2 protein in neutrophils, western blot; format: cell-based, human; conditions: LL-37 treated neutrophils, Supporting Information Fig. 6B
CXCR2 [13] = conditions: LL-37 treated neutrophils; ref [15]; cited from earlier work
neutrophils [14] = conditions: cited from earlier work
monocytes [15] = conditions: cited from earlier work
neutrophils [16] = conditions: LL-37; ref [15]; cited from earlier work
immature dendritic cells = conditions: differentiated from monocytes; ref [9]; cited from earlier work
P2X7 = conditions: LL-37; ref [14]; cited from earlier work
macrophages = conditions: including chemokines and their receptors; ref [6]; cited from earlier work
[17] = cited from earlier work
CD4+ T cells = conditions: ref [3], [9], [10]; cited from earlier work

Substance: LL-37: ~4.5 kD active α-helical peptide, C-terminal domain of human cathelicidin hCAP18
- FPR2 surface expression, time course (FPR2): remained unchanged
- [Ca2+]i pattern, dose response (neutrophils [1]; LL-37 1 µM, 2.5 µM, 5 µM, 10 µM, Indo-1, Fig. 3A): a rapid rise followed by a slightly declining plateau region
- [Ca2+]i duration (neutrophils [1]; LL-37, 600s recording time, Fig. 3A): sustained calcium mobilization over the 600s recording time
- return of Ca2+ response to baseline, neutrophils (neutrophils [1]; LL-37, Fig 3A): returns to baseline for THP-1 cells, but not for neutrophils and monocytes
- calcium flux response in the absence of extracellular Ca2+ (neutrophils [1]; PBS without calcium and magnesium, LL-37 5 µM, WKYMVm 5 µM, ATP 5 µM, Fig. 3C): only the WKYMVm peptide is capable of generating a calcium flux response
- cross-desensitization of ATP response by LL-37 (neutrophils [2]; LL-37 first, then ATP, Supporting information Fig. 3A-B): unable to block calcium mobilization stimulated by LL-37 in neutrophils, and vice versa
- cross-desensitization of response to fMLF by LL-37, CXCL7, CXCL1 (neutrophils [2]; data not shown): do not cross-sensitize fMLF stimulation
- neutrophil migration at 1 µM (neutrophils [3]; LL-37 1 µM): not at 1 µM
- neutrophil migration at 5 µM (neutrophils [3]; LL-37 5 µM, over background, p<0.05): induced neutrophil migration (over background)
- calcium mobilization in CXCR2 transfected HEK293 cells (CXCR2 [4]): weak but similar patterns of calcium mobilization
- calcium mobilization in CXCR1 transfected HEK293 cells (CXCR1): only CXCL8 gave a response
- calcium signal in THP-1 cells (THP-1 cells [5]): robust calcium signal
- return of Ca2+ response to baseline, THP-1 (THP-1 cells [5]; LL-37): returns to baseline for THP-1 cells
- block of ATP induced calcium mobilization by LL-37 (THP-1 cells [5]; THP-1): able to partially block
- return of Ca2+ response to baseline, monocytes (monocytes [6]; LL-37, Fig. 7D): returns to baseline for THP-1 cells, but not for neutrophils and monocytes
- cross-block of ATP stimulated calcium mobilization in monocytes (monocytes [6]; LL-37 first, then ATP, Fig. 7D): neither ATP nor WKYMVm cross-block LL-37 stimulated calcium mobilization and vice versa
- cross-block of WKYMVm stimulated calcium mobilization in monocytes (monocytes [6]; LL-37 first, then WKYMVm, Fig. 7D): neither ATP nor WKYMVm cross-block LL-37 stimulated calcium mobilization and vice versa
- calcium mobilization in monocytes (monocytes [6]; LL-37 stimulated): stimulates calcium mobilization
- stimulation of migration of THP-1 cells (THP-1 cells [7]): but not THP-1 cells
- stimulation of migration of monocytes (monocytes [8]): able to stimulate migration in monocytes
- generation of secondary necrotic cells, HEK293/CXCR2 [9]: generation of secondary necrotic cells
- cell membrane permeability (neutrophils [10]; > 10 µM LL-37, 125I-CXCL8 enters cells non-specifically): can cause cell membrane permeability
- concentration with toxic activity on neutrophils (neutrophils [10]; in 125I-CXCL8 binding study): > 10 µM and 10 µM
- block of anti-CXCR2 antibody binding (CXCR2 [11]): did not block anti-CXCR2 antibodiy binding
- total CXCR2 protein level (CXCR2 [12]): no changes in total amounts
- down-regulation among 21 cell surface markers (CXCR2 [13]): only CXCR2 was specifically down-regulated
- migration of neutrophils (neutrophils [14]; ref [3], [9], [10]): migration of human peripheral monocytes, neutrophils
- neutrophil migration (literature) (neutrophils [14]; ref [9]): induces neutrophil migration
- migration of human peripheral monocytes (monocytes [15]; ref [3], [9], [10]): migration of human peripheral monocytes
- in vitro migration of human peripheral blood monocytes (monocytes [15]; ref [9]): induces in vitro migration of human peripheral blood monocytes
- ATP release (neutrophils [16]): induces ATP release from neutrophils
- migration of immature dendritic cells (immature dendritic cells): but not immature dendritic cells
- IL-1β processing and release from monocytes (P2X7): induce IL-1β processing and release from monocytes
- number of genes with stimulated expression by macrophages (macrophages): over 40 genes
- wound neovascularization ([17]; ref [7]): promotes wound neovascularization
- re-epithelialization of healing skin ([17]; ref [8]): re-epithelialization of healing skin
- migration of CD4+ T cells (CD4+ T cells): migration of human peripheral monocytes, neutrophils, CD4+ T cells
